High-throughput results as filed in PubChem BioAssay.
IMP-1 inh-1: IMP-1 metallo-beta-lactamase inhibitors, primary screen, biochemical, epi-absorbance readout, Pseudomonas aeruginosa enzyme | metallo-beta-lactamase IMP-1 (Pseudomonas aeruginosa) | purified IMP-1, nitrocefin hydrolysis, epi-absorbance fluorescence | inhibition, % at 5.6 µM | 0.45% of 290,000 active;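 active = inhibition above the mean plus 3 SD of all compounds in the same screening run, cut at about 4.5% in these data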
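assay system = purified recombinant IMP-1 metallo-beta-lactamase enzyme | schedule = 15 min preincubation plus 25 min reaction at 25 °C | signal = Epi-absorbance fluorescence, 480 nm excitation, 530 nm emission | read-out basis = percent inhibition from optical density relative to buffer-blank wells | controls = IMP-1 with DMSO as 0%, enzyme-free DMSO as 100%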
SUMO HTRF inh: inhibitors of in vitro SUMOylation cascade, primary screen, biochemical, HTRF, uHTS; HTRF SUMOylation assay, SAE1/SAE2 + UBC9; inhibition, % at 35 µM; 0.36% of 290,000 active; in the data active = inhibition above about 50%, passing the limit was not always enough
Target sequence (P63279 whole entry, looked up): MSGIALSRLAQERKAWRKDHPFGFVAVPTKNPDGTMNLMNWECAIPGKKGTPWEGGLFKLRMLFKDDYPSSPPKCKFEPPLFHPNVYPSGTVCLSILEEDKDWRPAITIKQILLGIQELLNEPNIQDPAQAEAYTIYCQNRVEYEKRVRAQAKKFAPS
DNA FID counter: compounds displacing fluorescent DNA intercalator, primary screen, artefact control for HCV NS3 helicase inhibitor project, biochemical, FID fluorescence | DNA fluorescent intercalator displacement | inhibition, % at 7.9 µM | 0.17% of 290,000 active; in the data active = inhibition above about 37%;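 also: higher means more ethidium bromide displaced from hairpin DNA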
VIM-2 inhibitor: VIM-2 metallo-beta-lactamase inhibitors, primary screen, biochemical, epi-absorbance readout, Pseudomonas aeruginosa enzyme; purified VIM-2, nitrocefin hydrolysis, epi-absorbance fluorescence; inhibition, % at 5.6 µM; 0.89% of 290,000 active; AID 1527, 2009;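 active = inhibition above the mean of all tested compounds plus 3 SD, cutoff set per screening run, cut at about 7.5% in these data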;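 also: red hydrolysis product quenches plate fluorescence so inhibitors raise well fluorescence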
HCV NS3 hel inh: inhibitors of HCV NS3 helicase, primary screen, biochemical, Cy5 molecular beacon fluorescence; NS3 helicase DNA unwinding; 0.56% of 290,000 active; Hepatitis C virus NS3 helicase; inhibition, % at 10.9 µM;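 active = inhibition above the mean of all tested compounds plus 3 SD, set per campaign, cut at about 35% in these data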
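System: NS3 helicase fragment of HCV / Schedule: 1 h at 25 °C / Control set: DMSO alone as 0% and 110 µM thioflavine S as 100% / Reagent: Cy5/quencher beacon DNA duplex and ATP to start / Technique: Cy5 fluorescence / Replication: singlicate / Evaluation: % inhibition of end-to-start signal ratio versus controls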
IMP-1 inh-2: IMP-1 metallo-beta-lactamase inhibitors, confirmation, selectivity assay for selective VIM-2 inhibitor project, biochemical, epi-absorbance readout, triplicate | shares compounds with VIM-2 inhibitor | purified IMP-1, nitrocefin hydrolysis, epi-absorbance fluorescence | inhibition, % at 5.6 µM | 1,300 tested, under 10 active | AID 1856, 2009; call rule not given here
VIM-2 FRET inh: VIM-2 inhibitors in FRET format, confirmation, artefact control for selective VIM-2 inhibitor project, biochemical, epi-absorbance artifact exclusion | inhibition, % at 5.6 µM | 23% of 1,300 active | purified VIM-2, CCF2 FRET substrate hydrolysis | shares compounds with VIM-2 inhibitor;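 active = inhibition above the mean of all tested compounds plus 3 SD, cut at about 19% in these data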
TEM-1 inh: TEM-1 serine beta-lactamase inhibitors, counter-screen for VIM-2 inhibitor project, biochemical, epi-absorbance, HTS; inhibition, % at 5.6 µM; shares compounds with VIM-2 inhibitor; 3% of 1,300 active; Purified TEM-1, nitrocefin hydrolysis, epi-absorbance fluorescence;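 active = inhibition above that campaign's mean inhibition plus 3 SD, cut at about 0.46% in these data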
Target sequence (P62593 whole entry, looked up): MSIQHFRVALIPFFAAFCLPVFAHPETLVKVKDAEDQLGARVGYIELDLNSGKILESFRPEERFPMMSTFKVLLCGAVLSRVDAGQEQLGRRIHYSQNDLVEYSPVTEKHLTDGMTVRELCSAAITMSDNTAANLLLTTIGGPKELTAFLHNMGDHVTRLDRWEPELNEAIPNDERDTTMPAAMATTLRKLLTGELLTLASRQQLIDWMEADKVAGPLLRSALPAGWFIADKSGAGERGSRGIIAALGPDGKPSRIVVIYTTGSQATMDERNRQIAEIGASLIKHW
VIM-2 confirm 2: VIM-2 metallo-beta-lactamase inhibitors, confirmation, biochemical, epi-absorbance, hits shared with IMP-1 screen | shares compounds with VIM-2 inhibitor | purified VIM-2, nitrocefin hydrolysis | inhibition, % at 5.6 µM | 96% of 1,300 active | AID 2187, 2009;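 active = inhibition of the VIM-2 beta-lactamase enzyme above about 11% from the earlier first-round screen, limit read from the data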
Large screens that a line does not name were inactive (follow-up assays come after a bar, where shown). Hits are enriched below; roughly 2.1% of the tested compounds scored in any of these assays.

Cc1ccc(NC(=O)CN2C(=O)S/C(=C\c3ccc(-c4cccc(C(=O)O)c4C)o3)C2=O)cc1	none
CCCc1cc(NCCCn2ccnc2)n2nc(C)c(-c3ccccc3)c2n1	VIM-2 inhibitor 26 | IMP-1 inh-2 inactive | VIM-2 FRET inh inactive | TEM-1 inh inactive | VIM-2 confirm 2 47
O=C(NCCCN1CCCC1)c1cc2c(Cl)nc3ccccc3c2s1	VIM-2 inhibitor 22.4 | IMP-1 inh-2 inactive | VIM-2 FRET inh inactive | TEM-1 inh inactive | VIM-2 confirm 2 34.8
C=C(c1cccc2ccccc12)P(=O)(O)O	VIM-2 inhibitor 35 | IMP-1 inh-2 inactive | VIM-2 FRET inh 62 | TEM-1 inh inactive | VIM-2 confirm 2 44
CCc1ccc(NC(=O)c2cc(-c3ccc(OC)cc3)on2)cc1	none
Cc1c(OCC(=O)NCCCN2CCOCC2)ccc2c3c(c(=O)oc12)CCCC3	VIM-2 inhibitor 12.5 | IMP-1 inh-2 inactive | VIM-2 FRET inh inactive | TEM-1 inh inactive | VIM-2 confirm 2 21.7
COc1ccc(CCNC(=O)CC(Cc2ccc(C)cc2)C(=O)O)cc1OC (stereo not given)	none
O=P(O)(O)c1ccccc1OCCOCCOCCOCCOc1ccccc1P(=O)(O)O	VIM-2 inhibitor 30.9 | IMP-1 inh-2 inactive | VIM-2 FRET inh 59.9 | TEM-1 inh inactive | VIM-2 confirm 2 44.4
CCCC[C@@H](CNC)NC[C@H](Cc1ccc(O)cc1)NCCc1ccc(OCC)cc1	VIM-2 inhibitor 67 | IMP-1 inh-2 inactive | VIM-2 FRET inh inactive | TEM-1 inh inactive | VIM-2 confirm 2 70
Cc1cc(NC(=O)CCc2ccccc2)c([N+](=O)[O-])cc1C	none
CN(C)S(=O)(=O)c1ccc(C(=O)NCc2nnc(SCC(=O)Nc3ccc(F)cc3)n2-c2ccc(F)cc2)cc1	none
Cc1nn2c3ccccc3nc2c2ccccc12	VIM-2 inhibitor 13 | IMP-1 inh-2 inactive | VIM-2 FRET inh inactive | TEM-1 inh inactive | VIM-2 confirm 2 27
c1ccc2nc3c(nc2c1)c1ccccc1n3CCN1CCOCC1	VIM-2 inhibitor 12 | IMP-1 inh-2 inactive | VIM-2 FRET inh inactive | TEM-1 inh inactive | VIM-2 confirm 2 18
S=c1[nH]nc(-c2ccccc2)n1C1C=CCCC1 (stereo not given)	VIM-2 inhibitor 14.7 | IMP-1 inh-2 inactive | VIM-2 FRET inh 44.0 | TEM-1 inh inactive | VIM-2 confirm 2 25.9
Cc1cccn2c(=O)c3cc(C(=O)NC4CCCC4)sc3nc12	VIM-2 inhibitor 17 | IMP-1 inh-2 inactive | VIM-2 FRET inh inactive | TEM-1 inh inactive | VIM-2 confirm 2 15
O=C(/C=C(\O)c1ccccc1)C(=O)NNC(=O)c1ccccc1	none
CCOC(=O)N=S(N)(=O)c1ccc(Cl)cc1 (stereo not given)	VIM-2 inhibitor 15 | IMP-1 inh-2 inactive | VIM-2 FRET inh 32 | TEM-1 inh inactive | VIM-2 confirm 2 26
COc1ccc2nc3cc(Cl)ccc3c(Nc3cc(CN4CCCC4)c(O)c(CN4CCCC4)c3)c2n1	DNA FID counter 103, VIM-2 inhibitor 21 | IMP-1 inh-2 inactive | VIM-2 FRET inh inactive | TEM-1 inh inactive | VIM-2 confirm 2 33
CC1CCCCC1n1c(-c2cccnc2)n[nH]c1=S (stereo not given)	VIM-2 inhibitor 19.1 | IMP-1 inh-2 inactive | VIM-2 FRET inh 49.3 | TEM-1 inh inactive | VIM-2 confirm 2 31.7
N#C/C(=C\c1ccc(C#N)cc1)C(=O)c1ccccc1	none
CC12CCCCC1N(O)C(=O)C(=O)N2O (stereo not given)	VIM-2 inhibitor 20 | IMP-1 inh-2 inactive | VIM-2 FRET inh 34 | TEM-1 inh inactive | VIM-2 confirm 2 19
CCOC(=O)Cn1c(-c2ccccn2)nc2ccccc21	none
COc1cnc(-c2ccccn2)nc1Oc1cccc(Cl)c1	VIM-2 inhibitor 17.3 | IMP-1 inh-2 inactive | VIM-2 FRET inh inactive | TEM-1 inh inactive | VIM-2 confirm 2 35.8
Cc1cc(NCCCn2ccnc2)n2ncc(-c3ccc(Cl)cc3)c2n1	VIM-2 inhibitor 35 | IMP-1 inh-2 inactive | VIM-2 FRET inh inactive | TEM-1 inh inactive | VIM-2 confirm 2 50
O=C(NCCCN1CCOCC1)c1ccc2c(c1)N(Cc1ccccc1F)C(=O)c1ccccc1S2=O (stereo not given)	none
CCCN(CCC)C(=O)c1cc2c(=O)n3cccc(C)c3nc2s1	VIM-2 inhibitor 12 | IMP-1 inh-2 inactive | VIM-2 FRET inh inactive | TEM-1 inh inactive | VIM-2 confirm 2 17
O=C(NCCC(=O)N1CCC2(CC1)NCCc1[nH]cnc12)c1cccc(Br)c1	none
O=C(NCc1cccnc1)c1cccn2c(=O)c3sccc3nc12	VIM-2 inhibitor 26.4 | IMP-1 inh-2 inactive | VIM-2 FRET inh inactive | TEM-1 inh inactive | VIM-2 confirm 2 50.7
CC(=C/c1ccccc1)/C=N/n1c(C)n[nH]c1=S	VIM-2 inhibitor 33 | IMP-1 inh-2 inactive | VIM-2 FRET inh 61 | TEM-1 inh inactive | VIM-2 confirm 2 42
O=C1CC(C(=O)Nc2ccc(Cl)cc2[N+](=O)[O-])C2(CCCCC2)O1 (stereo not given)	none
Cc1ccc2nc(C)c(C)nc2c1N	VIM-2 inhibitor 20 | IMP-1 inh-2 inactive | VIM-2 FRET inh inactive | TEM-1 inh inactive | VIM-2 confirm 2 31
O=C(O)c1ccccc1CSc1nnc2c(n1)[nH]c1ccccc12	none
CC(O)CNc1ccc(-c2n[nH]c(=O)c3ccccc23)cc1[N+](=O)[O-] (stereo not given)	VIM-2 inhibitor 20.0 | IMP-1 inh-2 inactive | VIM-2 FRET inh inactive | TEM-1 inh inactive | VIM-2 confirm 2 34.3
Nc1cc2c3c(cccc3c1)C(=O)N(CCN1CCCC1)C2=O	none
C=C1CSc2nc(=O)c3c(C)c(C)sc3n21	VIM-2 inhibitor 20 | IMP-1 inh-2 inactive | VIM-2 FRET inh inactive | TEM-1 inh inactive | VIM-2 confirm 2 32
Cc1nn(-c2ccccc2)c2sc(C(=O)NNC(=O)COc3cccc4ccccc34)cc12	none
